Among the data in ChEMBL document CHEMBL4513216, “Probing the Open Global Health Chemical Diversity Library for Multistage-Active Starting Points for Next-Generation Antimalarials” (ACS Infect Dis, 2020) are cytotoxicity values, retold here.

A short description of this series: Toxicity liver stage against HepG2, at 10uM. The class given is cell-based. Further details: test concentration 10 uM, cell line HepG2-A16-CD81EGFP. The note with it: human, HepG2-A16-CD81EGFP cells; read-out: INHIBITION
Summed up:
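Uninfected HepG2-A16-CD81EGFP cells, 3 × 10^3 per well, 1536-well, plated on prespotted compound at 10 μM final, parasite-free screening media added to match infected plates; puromycin 10 μM positive, DMSO 0.5% negative; run in parallel with 48 h PbLuc assay at 37 °C, 5% CO2; viability by CellTiter-Glo luminescence, normalized to controls.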

In the case of `NC(=O)C(CNC(=O)COCC(F)(F)F)Cc1ccc(F)cc1` (configuration not stated), the cytotoxicity at 10 µM is -5.36%.
In the case of `CCc1nc(CN(C)C2CCN(CCc3ccncc3)C2)no1` (configuration not stated) it was -20.2%.
In the case of `CN(C)Cc1cc(-c2nccn2CCc2cccnc2)ccc1O` it was -42.9%; in that of `COc1ccc(CNC(=O)CNc2cc3c(cc2Cl)OCCCO3)cc1`, 3.25%.
As to `N#Cc1cccc(OCCN2CCn3c(nnc3C3CC3)C2)c1`, the cytotoxicity at 10 µM was -7%.
Consider `Cc1nc(C(C)(C)NCc2ncc(C3CC3)o2)sc1C`, for which the cytotoxicity at 10 µM turned out to be 3.57%.
On to `CC(C)C[C@H](N)COc1cccc(F)c1Oc1cccc(Cl)c1`, for which the cytotoxicity at 10 µM was 86.1%.
Next, `COc1cnc(C2(O)CCN(C(=O)c3ccncc3)CC2)c(OC)n1`: -4.38%.
As to `O=C(NC1CCC1)C1=NOC2(CCN(Cc3ccco3)C2)C1` (configuration not stated), the cytotoxicity at 10 µM is -80.6%.
Next, `CC(C)COc1cncc(N(C)C2CCN(c3ncccn3)CC2)n1`: 0.583%; `CCOC(=O)[C@H]1[C@@H](O)C(=O)N(C)C12CCN(C(=O)CC(C)(C)C)CC2`: -4.1%.
Next, `NS(=O)(=O)c1cc(C(=O)N2CCCC(n3ccnc3)C2)cs1` (configuration not stated): -11.3%.
For `CN(Cc1ccncc1)C(=O)NC1CCS(=O)(=O)C1` (configuration not stated), the cytotoxicity at 10 µM is -2.94%.
In the case of `CCCOCC1CCN(C(=O)c2cnc(-c3csc(C)n3)nc2O)C1` (configuration not stated) it was 5.25%; in that of `Nc1ccnc(N2C[C@H](O)[C@@H](N3CCN(c4ccccn4)CC3)C2)n1`, 6.7%.
On to `Cc1cnc(N2C[C@@H]3[C@@H](C(=O)NCC(C)C)CCS(=O)(=O)[C@@H]3C2)nc1`, for which the cytotoxicity at 10 µM was -155%.
With `COc1ncccc1NC(=O)NC(CCCO)c1ccccc1` (configuration not stated), the cytotoxicity at 10 µM is 11.2%.
For `COCCN(CC1CCCN(C2Cc3ccccc3C2)C1)C(=O)CSC` (configuration not stated), the cytotoxicity at 10 µM was -1.66%.
Consider `c1cncc(OCC2CN(Cc3nccs3)Cc3nccn3C2)c1` (configuration not stated), for which the cytotoxicity at 10 µM turned out to be 6.9%.
For `CCN(Cc1ccoc1)C(C(N)=O)c1ccc(Br)cc1` (configuration not stated), the cytotoxicity at 10 µM is -5.5%.
`Cc1cc(C(=O)N(C)Cc2nc(-c3ccccn3)no2)c(C)o1`: the cytotoxicity at 10 µM was 2.84%.
As for `COc1ccccc1CNC(=O)c1[nH]ncc1Cl`, the cytotoxicity at 10 µM is 1.72%.
As to `CN(C)Cc1cc(C2CCCCN2S(=O)(=O)Cc2ccccc2)nn1C` (configuration not stated), the cytotoxicity at 10 µM came out at 0.57%.
Consider `Cc1[nH]ccc1C(=O)NCC1CC(=O)N(CCc2ccccc2)C1` (configuration not stated), for which the cytotoxicity at 10 µM was -1.92%.
Next, `COCCNc1nc2c(c(NCc3cnc(C)cn3)n1)CCNCC2`: -0.106%; `O=C(c1cccnc1)N1CCOC(CCCc2ccccc2)C1` (configuration not stated): 7.07%; `CN(C)CCOCC1CN(Cc2ccccn2)Cc2nnn(C)c21` (configuration not stated): 5.5%.
For the molecule `CC(=O)N1CCC(N2CCOC[C@H]2c2nc(-c3cccnc3)c[nH]2)CC1`, the cytotoxicity at 10 µM was 1.35%.
As for `CCN1CCC(N2CCN(c3cc(-c4nc(C)no4)ccn3)CC2)CC1`, the cytotoxicity at 10 µM is -3.79%.
With `CCc1nnc2n1CC(CNCc1nnc(C(C)(C)C)o1)CC2` (configuration not stated), the cytotoxicity at 10 µM was 3.18%.
For the molecule `CCCc1cncnc1N1CCC(NCCc2ccc(O)cc2)CC1`, the cytotoxicity at 10 µM turned out to be 2.47%.
For `COCc1cnc2n1CCN(C(=O)c1ccc3ccccc3n1)C2C` (configuration not stated), the cytotoxicity at 10 µM was -112%.
On to `CC(C)N(CC(N)=O)C(=O)c1cc(F)ccc1N1CCN(C)CC1`, for which the cytotoxicity at 10 µM was determined as 7.66%.
In the case of `Fc1cccc(OC2CCN(CCn3cc4ccccc4n3)CC2)c1` it was 8.33%; in that of `CSCc1noc(CNC(=O)c2cc(C)c(C)[nH]c2=O)n1`, 0.355%.
For `Cc1cc(C(=O)NCCN2CCC(C)CC2)nn1C(C)(C)C`, the cytotoxicity at 10 µM is 13.3%.
Take `Cc1cccc(CN2C(=O)CC[C@@H]3[C@H]2CCN3C(=O)c2ccsc2)n1`: the cytotoxicity at 10 µM is -85.7%.
For `CCc1nnc2n1CC(CNCc1ccncc1)CC2` (configuration not stated), the cytotoxicity at 10 µM is -15.1%.
As for `CN(C)CCCC(=O)N1C[C@@H]2CC[C@H]1CN(Cc1ccccc1)C2`, the cytotoxicity at 10 µM is -5.39%.
Regarding `O=C(NCCn1cccn1)c1nnc2ccccc2n1`, the cytotoxicity at 10 µM is -2.41%.
In the case of `COc1cc(NC(=O)c2cc(Cl)ccc2F)c(C(=O)N(C)C)cc1OC` it was -2.61%.
Regarding `NCC(CO)Cc1cccc(OC(F)(F)F)c1` (configuration not stated), the cytotoxicity at 10 µM worked out at 3.2%.
Next, `O=C(O)C1(Oc2ccc3ccccc3c2)CCN(c2ncccn2)CC1`: 1.46%; `Cc1ccc2oc(SCC(N)=O)nc2n1`: 9.65%; `O=C(NCc1ccc(Cl)cc1)[C@@H]1Cc2[nH]cnc2CN1CC1CC1`: 3.67%.
With `OC(COCc1ccc(Cl)cc1)CN1CC(n2cccn2)C1` (configuration not stated), the cytotoxicity at 10 µM was -6.25%.
Consider `CNC(=O)c1cccc(CC2COCCN(Cc3ccsc3)C2)n1` (configuration not stated), for which the cytotoxicity at 10 µM is -0.257%.
With `CN(C)Cc1ccnc(C2CCCN2Cc2ccc(F)cn2)n1` (configuration not stated), the cytotoxicity at 10 µM is -17.7%.
For the molecule `CCCN1CCc2nc(N3CCOCC3)nc(NC(C)C)c2C1`, the cytotoxicity at 10 µM was -111%.
With `CN1C(=O)C(c2ccccc2)CC12CCN(CCO)CC2` (configuration not stated), the cytotoxicity at 10 µM turned out to be 5.12%.
Regarding `O=C(NCCc1c[nH]cn1)C1CCCN(C2CCOCC2)C1` (configuration not stated), the cytotoxicity at 10 µM was 1.58%.
As to `CN(C)C(=O)COC[C@H]1CC[C@@H]2[C@@H](CCN2Cc2ccco2)O1`, the cytotoxicity at 10 µM was -160%.
For `CCc1[nH]ncc1C(=O)N1CCCC(n2nc(C)nc2C)C1` (configuration not stated), the cytotoxicity at 10 µM is -6.02%.
`CCn1nc(CC(C)C)cc1C(=O)NCc1c(C)cc(C)nc1OC`: the cytotoxicity at 10 µM worked out at 1.66%.
In the case of `CC(C)NC(=O)c1nc2c(s1)CCCN2Cc1ccccc1` it was 18.3%.
Next, `Cc1ccc(-c2nc(CNS(=O)(=O)N(C)C)[nH]c2-c2ccccn2)cc1`: -0.678%; `COCCCN(CCOC)C(=O)Nc1ccccc1Br`: 5.86%.
As for `CCOC(=O)NC(CNC(=O)c1cc(Cl)ccn1)CC(C)C` (configuration not stated), the cytotoxicity at 10 µM turned out to be 5.38%.
For the molecule `CC[C@@H](CO)Nc1cc(-c2cn[nH]c2)ncn1`, the cytotoxicity at 10 µM is -4.78%.
`N#Cc1cccnc1NCCNC(=O)N1CCCC(C(F)(F)F)C1` (configuration not stated): the cytotoxicity at 10 µM is -3.76%.
With `O=C(C1CCC1)N1CCCn2nc(CNc3ncccn3)cc2C1`, the cytotoxicity at 10 µM is -123%.
On to `COc1cc(F)c(NC(=O)N(C)CCNC(=O)N(C)C)cc1F`, for which the cytotoxicity at 10 µM is 17.6%.
For `CCN1CCc2c(cccc2NC(=O)N(C)C2CCSC2)C1` (configuration not stated), the cytotoxicity at 10 µM was -49.1%.
For `COc1cccc(-c2nc(CNCc3cccnc3)cs2)c1`, the cytotoxicity at 10 µM is -9.37%.
`Cc1nn(Cn2ccc(C(=O)N3CCCC(C)C3)n2)c(C)c1Cl` (configuration not stated): the cytotoxicity at 10 µM stood at 2%.
With `CC(=O)N1CC[C@@H]2O[C@H](C(=O)Nc3nc(C)cs3)C[C@@H]21`, the cytotoxicity at 10 µM was 4.62%.
In the case of `Cc1nnn2c1COCC(CNC(=O)c1ccnnc1)C2` (configuration not stated), the cytotoxicity at 10 µM was -1.35%.
Next, `Cn1ncc2c1C(COCC1CC1)CN(Cc1nccs1)C2` (configuration not stated): 4.49%; `COc1cc2nc(NCc3cc(C)on3)nc(N)c2cc1OC`: -3.34%.
For `COCc1cccc(CNCc2c(C)nn(C)c2N2CCOCC2)c1`, the cytotoxicity at 10 µM was -8.93%.
Take `Cn1cc(CN2CCCn3cnc(CN4CCCC4=O)c3C2)cn1`: the cytotoxicity at 10 µM is -1.39%.
Take `CC1CCCN(C(=O)c2cccc(CS(C)(=O)=O)c2)C1` (configuration not stated): the cytotoxicity at 10 µM is -1.42%.
